# Active and inactive are the calls of the source. No cut-off for these calls is given here.
# Experiments:
# Rattus norvegicus [1] = organism: Rattus norvegicus; assay: Concentration required for the maximal release of state 4 respiration of rat liver mitochondria, relative to N'-Benzoyl-hydrazinecarbodithioic acid nonyl ester; assay type: functional, organism-based
# Rattus norvegicus [2] = organism: Rattus norvegicus; assay: Concentration required for the maximal release of state 4 respiration of rat liver mitochondria using succinate as substrate; assay type: functional
# Method in brief: (§1)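 Rat liver mitochondria isolated by a prior method, about 0.7 mg/mL in most runs. Medium: 200 mM sucrose, 2 mM MgCl2, 1 mM EDTA, 10 mM potassium phosphate pH 7.2, 25 °C. Substrate 10 mM succinate plus rotenone 1 μg/mg protein. O2 uptake in state 4 followed by Clark electrode after compound addition. Value is the concentration giving maximal release of respiration.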
# Rattus norvegicus [3] = organism: Rattus norvegicus; assay: Concentration required for the maximal release of state 4 respiration of rat liver mitochondria using succinate as substrate; Inactive; assay type: functional; method in brief: as §1
Compound,RA (Rattus norvegicus [1]),C100 (Rattus norvegicus [2]) [µM],C100 (Rattus norvegicus [3])
CCCCCCCCCSC(=S)N(C)NC(=O)c1ccccc1,6.9,40.3,
CCCCCCCCCS/C(S)=N/NC(=O)c1ccc(F)cc1,101,1.57,
CCCCCCCCCS/C(S)=N/NC(=O)c1ccc(Cl)cc1,109,1.46,
CCCCCCCCCS/C(S)=N/NC(=O)c1ccc(Cl)c(Cl)c1,82,1.93,
CCCCCCCCCS/C(S)=N/NC(=O)C1CCCCC1,35,4.52,
CCCCCCCCCS/C(S)=N/NC(=O)c1ccc(N(C)C)cc1,23,6.9,
CCCCCCCCCS/C(S)=N/NC(C)=O,0.61,457,
CCCCCCCCCS/C(=N/N(C)C(=O)c1ccccc1)SC,0,,inactive
CCCCCCCCCS/C(S)=N/NC(=O)c1ccccc1,100,1.59,
CCCCCCCCCS/C(S)=N/N=C/c1ccccc1,0.26,604,
CCCCCCCCCS/C(S)=N/c1ccccc1,0,,inactive
CCCCCCCCCSC(=S)N(C)N(C)C(=O)c1ccccc1,0,,inactive
CCCCCCCCCS/C(=N/NC(=O)c1ccccc1)SC,9.3,30.1,
CCCCCCCCCS/C(S)=N/N(C)C(=O)c1ccccc1,1.3,112,
CCCCCCCCCS/C(S)=N/NC(=O)c1ccc(OC)cc1,65,2.46,
CCCCCCCCCS/C(S)=N/Cc1ccccc1,0.44,360,
CCCCCCCCCSC(=S)NC(=O)c1ccccc1,5.7,27.9,
CCCCCCCCCS/C(S)=N/NC(=O)c1cccc2ccccc12,47,3.36,
CCCCCCCCCS/C(S)=N/Nc1ccccc1,0.1,1530,
CCCCCCCCCS/C(S)=N/NCc1ccccc1,0.02,8350,
CCCCCCCCCS/C(S)=N/NC(=O)c1ccc([N+](=O)[O-])cc1,125,1.27,
CCCCCCCCCS/C(S)=N/NC(=O)c1ccccn1,112,1.42,
